This is an account of results in article PMC2175342 (Nucleic Acids Research, 2007).

For experiment [1], the target named is T1, HeLa cell telomerase (Homo sapiens, UniProt O14746). As to the kind of experiment: Semi-quantitative telomerase assay based on the 'stretch PCR' method. Format: biochemical. Particulars: for Km: natural dNTP substrate, Lineweaver–Burk plot analyses.
The test system of experiment [2] is immortalized human B- and T-cell lines. Particulars: cited from earlier work.
Experiment [3] deals with telomerase from human leukemia cells and HeLa cells. Particulars: cited from earlier work.
In experiment [4] the target is T1, HeLa cell telomerase. Particulars: cited from earlier work.
For the next experiment, the system named is cherry salmon telomerase. As to the kind of experiment: Primer extension assay. Format: biochemical. Particulars: 18-mer (TTAGGG)3 primer, 5 or 20 µM analog. The essentials: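 Telomerase was partially purified from immature cherry salmon testis (DEAE-cellulose, 70% ammonium sulfate, dialysis). It extended 2 µM (TTAGGG)3 in Tris–HOAc pH 8.5, KOAc, 1 mM MgCl2, 1 mM DTT and 5 µM [α-32P]dTTP. Either 200 µM dATP with 0/5 µM dGTP plus 0/5/20 µM dGTP-analog, or 200 µM dGTP with 0/5 µM dATP plus 0/5/20 µM dATP-analog. Run 1 h at 25°C, then RNase A/proteinase K, 20% PAGE–7 M urea, phosphorimaging.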

Where two headings read alike, the source gives them in different places.

T1 sequence (O14746 whole entry): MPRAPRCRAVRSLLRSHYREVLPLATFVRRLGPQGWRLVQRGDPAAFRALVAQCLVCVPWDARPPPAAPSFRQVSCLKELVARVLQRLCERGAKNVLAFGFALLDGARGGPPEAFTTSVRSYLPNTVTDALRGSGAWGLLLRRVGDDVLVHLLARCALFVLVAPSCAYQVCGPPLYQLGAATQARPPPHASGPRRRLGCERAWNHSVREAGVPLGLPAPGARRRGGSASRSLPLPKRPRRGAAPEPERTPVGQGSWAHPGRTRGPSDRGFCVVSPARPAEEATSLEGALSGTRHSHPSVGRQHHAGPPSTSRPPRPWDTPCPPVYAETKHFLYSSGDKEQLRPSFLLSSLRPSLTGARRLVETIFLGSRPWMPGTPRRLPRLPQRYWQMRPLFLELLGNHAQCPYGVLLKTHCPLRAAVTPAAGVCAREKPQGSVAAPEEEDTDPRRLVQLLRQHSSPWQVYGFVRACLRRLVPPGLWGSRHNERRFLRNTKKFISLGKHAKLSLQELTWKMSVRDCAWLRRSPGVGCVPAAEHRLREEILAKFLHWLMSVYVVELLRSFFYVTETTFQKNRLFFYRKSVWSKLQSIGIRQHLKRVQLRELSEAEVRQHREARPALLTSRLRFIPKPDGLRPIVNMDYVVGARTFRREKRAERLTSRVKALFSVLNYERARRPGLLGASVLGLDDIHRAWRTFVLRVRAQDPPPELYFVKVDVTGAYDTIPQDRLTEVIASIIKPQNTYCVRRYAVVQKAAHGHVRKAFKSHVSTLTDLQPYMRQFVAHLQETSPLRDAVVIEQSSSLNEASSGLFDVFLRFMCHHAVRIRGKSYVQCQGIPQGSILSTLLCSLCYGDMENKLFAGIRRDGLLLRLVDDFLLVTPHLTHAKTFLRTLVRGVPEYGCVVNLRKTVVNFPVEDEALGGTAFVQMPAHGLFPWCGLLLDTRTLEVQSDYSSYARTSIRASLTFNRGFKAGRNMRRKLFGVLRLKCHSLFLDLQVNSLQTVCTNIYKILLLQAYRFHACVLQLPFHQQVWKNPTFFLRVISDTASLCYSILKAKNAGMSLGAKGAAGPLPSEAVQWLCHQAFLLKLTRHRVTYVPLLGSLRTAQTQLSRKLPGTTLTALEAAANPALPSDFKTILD
T1 sequence (O60832 whole entry partner): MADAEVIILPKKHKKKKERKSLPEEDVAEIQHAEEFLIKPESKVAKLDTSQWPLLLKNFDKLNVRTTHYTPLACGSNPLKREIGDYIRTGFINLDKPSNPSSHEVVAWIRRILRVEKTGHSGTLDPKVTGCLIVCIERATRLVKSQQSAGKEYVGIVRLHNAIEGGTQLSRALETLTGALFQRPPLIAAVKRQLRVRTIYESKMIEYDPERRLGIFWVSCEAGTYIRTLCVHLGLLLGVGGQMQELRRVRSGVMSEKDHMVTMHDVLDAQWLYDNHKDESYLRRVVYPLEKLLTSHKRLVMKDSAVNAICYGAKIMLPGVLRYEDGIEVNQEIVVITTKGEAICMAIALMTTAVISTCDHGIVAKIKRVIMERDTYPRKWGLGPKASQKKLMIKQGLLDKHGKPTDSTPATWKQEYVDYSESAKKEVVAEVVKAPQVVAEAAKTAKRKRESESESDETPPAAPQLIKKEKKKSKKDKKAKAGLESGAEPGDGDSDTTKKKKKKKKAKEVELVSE
T1 sequence (Q9NX24 whole entry partner): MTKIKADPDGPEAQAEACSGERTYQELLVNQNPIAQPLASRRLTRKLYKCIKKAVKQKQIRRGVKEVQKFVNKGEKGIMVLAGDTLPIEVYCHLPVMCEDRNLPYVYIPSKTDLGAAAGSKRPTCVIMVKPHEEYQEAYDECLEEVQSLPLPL
T1 sequence (Q9NPE3 whole entry partner): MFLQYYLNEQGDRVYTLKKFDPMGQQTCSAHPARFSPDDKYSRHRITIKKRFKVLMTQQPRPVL
T1 sequence (Q9NY12 whole entry partner): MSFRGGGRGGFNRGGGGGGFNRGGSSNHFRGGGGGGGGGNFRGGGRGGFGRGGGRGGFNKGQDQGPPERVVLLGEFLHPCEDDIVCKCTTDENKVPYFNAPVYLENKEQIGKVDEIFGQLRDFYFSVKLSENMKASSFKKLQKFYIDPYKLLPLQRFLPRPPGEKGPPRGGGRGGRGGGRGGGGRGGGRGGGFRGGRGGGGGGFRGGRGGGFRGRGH
T1 sequence (Q9BUR4 whole entry partner): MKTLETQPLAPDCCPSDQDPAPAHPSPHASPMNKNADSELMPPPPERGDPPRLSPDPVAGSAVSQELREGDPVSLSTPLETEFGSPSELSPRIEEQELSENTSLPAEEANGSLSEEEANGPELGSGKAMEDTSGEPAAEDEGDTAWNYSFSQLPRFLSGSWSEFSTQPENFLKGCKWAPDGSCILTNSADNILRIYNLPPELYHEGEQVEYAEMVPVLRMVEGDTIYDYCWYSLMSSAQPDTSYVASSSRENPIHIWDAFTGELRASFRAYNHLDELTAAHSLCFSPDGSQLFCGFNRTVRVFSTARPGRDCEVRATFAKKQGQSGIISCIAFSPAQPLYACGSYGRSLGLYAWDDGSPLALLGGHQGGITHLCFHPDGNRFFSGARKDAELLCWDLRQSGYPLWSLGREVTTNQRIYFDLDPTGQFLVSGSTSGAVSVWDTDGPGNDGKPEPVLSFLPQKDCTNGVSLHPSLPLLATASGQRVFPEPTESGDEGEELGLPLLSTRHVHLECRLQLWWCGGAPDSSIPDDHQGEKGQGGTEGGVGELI

The Ki is the dissociation constant of the complex between target and ligand, obtained from inhibition or displacement. `Cc1cn([C@H]2C[C@H](N=[N+]=[N-])[C@@H](COP(=O)(O)OP(=O)(O)OP(=O)(O)O)O2)c(=O)[nH]c1=O` [AZTTP, 3′-Azido-3′-deoxythymidine 5′-triphosphate] yielded a Ki at HeLa cell telomerase [1] of 15 µM. In addition, the “inhibitory effects on human telomerase” value on HeLa cell telomerase [1] (Figure 2B) was “weak”. The inhibition mode entry against HeLa cell telomerase [1] (Lineweaver–Burk plots, versus the corresponding dNTP) is listed as “nearly competitive”. On to `Nc1nc2c(ncn2[C@H]2CC[C@@H](CO)O2)c(=O)[nH]1` [ddG, 2′,3′-dideoxyguanosine], for which the “telomere DNA shortening” value in experiment [2] (10 µM, long-term treatment) is “reproducible progressive telomere DNA shortening”. In addition, the “effects on cell population doubling rates or morphology” value in experiment [2] is given as “did not have observable effects”. Broadly, the Km is the concentration of substrate that gives half-maximal velocity. `Cc1cn([C@H]2C[C@H](O)[C@@H](COP(=O)(O)OP(=O)(O)OP(=O)(O)O)O2)c(=O)[nH]c1=O` [dTTP]: the Km is 7.9 ± 1.8 µM at HeLa cell telomerase [1] and 8 to 12 µM in experiment [3]. On to `Nc1nc2c(ncn2[C@H]2CC[C@@H](COP(=O)(O)OP(=O)(O)OP(=O)(O)O)O2)c(=O)[nH]1` [ddGTP], for which the Ki at HeLa cell telomerase [4] was 0.65 µM. The “primer extension product with analog instead of dGTP or dATP” value in the experiment with cherry salmon telomerase is reported as “distinct 22-mer product”. `Nc1nc2c(ncn2[C@@H]2O[C@H](COP(=O)(O)OP(=O)(O)OP(=O)(O)O)[C@@H](O)[C@@H]2O)c(=O)[nH]1` [araGTP, 9-β-D-Arabinofuranosylguanine 5′-triphosphate]: on HeLa cell telomerase [4], the Ki was 1.2 µM. With `Nc1nc2c(ncn2[C@H]2C[C@H](O)[C@@H](COP(=O)(O)OP(=O)(O)OP(=O)(O)O)O2)c(=O)[nH]1` [dGTP], the Km on HeLa cell telomerase [1] was 8.2 ± 2.1 µM; in experiment [3] it was 8 to 12 µM. `Nc1ncnc2c1ncn2[C@H]1C[C@H](O)[C@@H](COP(=O)(O)OP(=O)(O)OP(=O)(O)O)O1` [dATP]: on HeLa cell telomerase [1], the Km came out at 0.97 ± 0.31 µM.
